These results are taken from ChEMBL document CHEMBL2380229, “Design, synthesis, cytotoxic evaluation and tubulin inhibitory activity of 4-aryl-5-(3,4,5-trimethoxyphenyl)-2-alkylthio-1H-imidazole derivatives” (Bioorg Med Chem, 2013).

A word on the IC50: it is the point on the concentration scale where inhibition reaches its midpoint.

Assay [1] concerns NIH3T3. Kind of assay: Cell cycle arrest in mouse NIH/3T3 cells assessed as accumulation at S phase at 0.10 uM after 24 hrs by propidium iodide staining-based FACS flow cytometric analysis (reference value: 24.39%). Format: functional.
The subject of assay [2] is NIH3T3. Put plainly: Cell cycle arrest in mouse NIH/3T3 cells assessed as accumulation at G2/M phase at 0.10 uM after 24 hrs by propidium iodide staining-based FACS flow cytometric analysis (reference value: 35.70%). The class given is functional. (In flow cytometry, cells or beads pass a laser one at a time.)
The test system of assay [3] is NIH3T3. Put plainly: Cell cycle arrest in mouse NIH/3T3 cells assessed as accumulation at G0/G1 phase at 0.10 uM after 24 hrs by propidium iodide staining-based FACS flow cytometric analysis (reference value: 39.91%). Format: functional.
Another assay has as its system AGS. Put plainly: Cytotoxicity against human AGS cells assessed as growth inhibition after 48 hrs by MTT assay. Format: functional, cell-based. The gist of the method: (§1)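 MTT assay. Cells seeded at 8000–10,000 viable cells per well and allowed 24 h before a 48 h compound exposure. MTT (5 mg/mL solution) added for a further 4 h, then formazan dissolved in DMSO. Absorbance read at 550 nm against a 690 nm reference. Two independent experiments in triplicate. IC50 by nonlinear regression, mean ± SD.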

The subject of assay [4] is NIH3T3. Kind of assay: Cytotoxicity against mouse NIH/3T3 cells assessed as growth inhibition after 48 hrs by MTT assay. Conditions: NIH3T3, 48 h. The class given is functional, cell-based. The gist of the method:
as §1
Background: Tetrazolium dyes change colour on reduction, which living cells bring about.

In another assay the test system is HT-29. Put plainly: Cytotoxicity against human HT-29 cells assessed as growth inhibition after 48 hrs by MTT assay. Format: functional, cell-based. The note with it: HT-29, 48 h. The gist of the method:
as §1

For the next assay, the system named is MCF7. Put plainly: Cytotoxicity against human MCF7 cells assessed as growth inhibition after 48 hrs by MTT assay. The note with it: MCF7, 48 h. Format: functional, cell-based. The gist of the method: as §1
The species entered for assay [5] is Ovis aries. Kind of assay: Inhibition of sheep brain microtubule polymerization at 5 uM after 15 mins by UV-vis spectrophotometric analysis. The gist of the method: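 Purified tubulin (12 µM) in PEM buffer (100 mM PIPES pH 6.9, 1 mM MgSO4, 1 mM EGTA) preincubated 15 min with compound (5 µM final), then cooled to 0 °C. GTP added to 1 mM final. Assembly started by warming from 0 to 37 °C and followed by absorbance at 350 nm. Positive control at 2 µM final.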

The species entered for assay [6] is Ovis aries. Put plainly: Inhibition of sheep brain microtubule polymerization at 2 uM after 15 mins by UV-vis spectrophotometric analysis. In a few lines:
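Purified microtubule protein preincubated 15 min with compound in PEM buffer (100 mM PIPES pH 6.9, 1 mM MgSO₄, 1 mM EGTA), then cooled to 0 °C. GTP added (1 mM final), and assembly started by warming from 0 to 37 °C. Polymerization followed as absorbance change at 350 nm.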

Activity calls are given as the source filed them. No cut-off for these calls is given here. Some results are limits rather than exact numbers.

Consider `COc1ccc(-c2[nH]c(SC)nc2-c2cc(OC)c(OC)c(OC)c2)cc1`, for which the values for the Activity in the assay on NIH3T3 [1], in the assay with NIH3T3 [2] and in the assay on NIH3T3 [3] were 7.07%, 91.93% and 1.01%, respectively. Further, the IC50 in the assay on AGS turned out to be 0.06 µM; in the assay on NIH3T3 [4], 0.06 µM; with HT-29, 0.25 µM; with MCF7 it was 0.52 µM. The “microtubule polymerization inhibition (active/inactive call)” value in the assay filed under Ovis aries [5] was “Active”.
On to `COc1ccc(-c2nc(SC)[nH]c2-c2ccc(OC)c(OC)c2)cc1OC`, for which the IC50 in the assay on AGS turned out to be 34.8 µM; in the assay with NIH3T3 [4] it was 35.8 µM; in the assay with HT-29 it was 24.1 µM; in the assay with MCF7, 17.2 µM.
In the case of `COc1ccc(-c2[nH]c(SC)nc2-c2cc(OC)c(OC)c(OC)c2)cc1OC`, the IC50 amounted to 10.6 µM with AGS, 6.01 µM with NIH3T3 [4], 4.82 µM in the assay on HT-29 and 4.04 µM with MCF7. Besides, the “microtubule polymerization inhibition (active/inactive call)” value in the assay listed under Ovis aries [5] was “Active”.
The corresponding values for `CCSc1nc(-c2cc(OC)c(OC)c(OC)c2)c(-c2ccc(OC)cc2)[nH]1` are 0.07 µM, 0.26 µM, 0.36 µM, 0.75 µM and “Active”.
On to `COc1ccccc1-c1[nH]c(SC)nc1-c1cc(OC)c(OC)c(OC)c1`, for which the IC50 in the assay with AGS worked out at 48.4 µM; with NIH3T3 [4] it was 38.7 µM; in the assay with HT-29, 21.7 µM; in the assay on MCF7, 12.2 µM.
For `CCSc1nc(-c2cc(OC)c(OC)c(OC)c2)c(-c2ccc(OC)cc2OC)[nH]1`, the IC50 with AGS is 18.6 µM; in the assay with NIH3T3 [4], 7.25 µM; in the assay with HT-29, 6.56 µM; with MCF7 it was 3.55 µM.
Regarding `CCSc1nc(-c2cc(OC)c(OC)c(OC)c2)c(-c2ccccc2OC)[nH]1`, the half-maximal inhibitory concentration (IC50) with AGS worked out at 40.7 µM; with NIH3T3 [4], 36.2 µM; in the assay on HT-29 it was 18.6 µM; in the assay on MCF7, 11 µM.
On to `COc1ccc(/C=C\c2cc(OC)c(OC)c(OC)c2)cc1O` [COMBRETASTATIN A4], for which the IC50 with AGS came to 0.04 µM; in the assay on NIH3T3 [4], 0.02 µM; with HT-29, 0.18 µM; with MCF7, 0.4 µM. The inhibition entry in the assay listed under Ovis aries [6] is “Active”.
With `COc1ccc(-c2[nH]c(SC)nc2-c2cc(OC)c(OC)c(OC)c2)c(OC)c1`, the concentration for half-maximal inhibition (IC50) in the assay with AGS is 23.2 µM; in the assay with NIH3T3 [4], 11.9 µM; with HT-29, 18.6 µM; in the assay on MCF7 it was 4.15 µM.
Consider `COc1cc(-c2nc(SC)[nH]c2-c2cccc(OC)c2OC)cc(OC)c1OC`, for which the IC50 was found to be 35.3 µM in the assay on AGS, 30.2 µM in the assay with NIH3T3 [4], 27.5 µM in the assay with HT-29 and 18.1 µM in the assay on MCF7.
On to `CCSc1nc(-c2cc(OC)c(OC)c(OC)c2)c(-c2cccc(OC)c2OC)[nH]1`, for which the IC50 in the assay on AGS is 39 µM; with NIH3T3 [4], 27.2 µM; with HT-29 it was 36.7 µM; in the assay with MCF7, 22.9 µM.
Consider `CCSc1nc(-c2cc(OC)c(OC)c(OC)c2)c(-c2ccc(OC)c(OC)c2)[nH]1`, for which the IC50 in the assay on AGS was 37.2 µM; in the assay on NIH3T3 [4], 14.1 µM; in the assay on HT-29, 21 µM; in the assay on MCF7, 13.2 µM. The “microtubule polymerization inhibition (active/inactive call)” value in the assay listed under Ovis aries [5] is “Active”.
For `COc1cc(-c2nc(SC)[nH]c2-c2cc(OC)c(OC)c(OC)c2)cc(OC)c1OC`, the IC50 in the assay on NIH3T3 [4] and with HT-29 was > 50 µM each time.
For `CCSc1nc(-c2cc(OC)c(OC)c(OC)c2)c(-c2cc(OC)c(OC)c(OC)c2)[nH]1`, the IC50 with NIH3T3 [4] and in the assay with HT-29 was > 50 µM throughout.
In the case of `CCSc1nc(-c2ccc(OC)c(OC)c2)c(-c2ccc(OC)c(OC)c2)[nH]1`, the IC50 in the assay on AGS came out at 33.6 µM; with NIH3T3 [4], 27.6 µM; with HT-29 it was 21.2 µM; in the assay with MCF7 it was 15.1 µM.
